Results from ChEMBL document CHEMBL1124929, “Indolo[2,1-a]isoquinolines. Syntheses, steroid hormone receptor binding affinities, and cytostatic activity” (1990).

Tests used:
[1] = biological target: T1, Androgen Receptor (Bos taurus) (UniProt Q5EM59); experiment: Relative binding affinity(RBA) for 50% displacement of [3H]mibolerone from Androgen receptor compared to testorone
T1 sequence (whole entry): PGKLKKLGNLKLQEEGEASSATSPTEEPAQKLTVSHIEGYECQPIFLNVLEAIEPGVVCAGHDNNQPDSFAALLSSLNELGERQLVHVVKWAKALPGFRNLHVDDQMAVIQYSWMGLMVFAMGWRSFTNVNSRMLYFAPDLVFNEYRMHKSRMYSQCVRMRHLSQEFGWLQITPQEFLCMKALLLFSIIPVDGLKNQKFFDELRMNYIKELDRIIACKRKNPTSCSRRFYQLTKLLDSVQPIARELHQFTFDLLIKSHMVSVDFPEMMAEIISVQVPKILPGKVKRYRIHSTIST
Outline: (§1)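 Receptor source was calf uterine cytosol (105000g supernatant, 3 mg/mL protein in assay). Buffers were Tris/EDTA pH 7.4, with NaN₃ for ER, molybdate/glycerol for AR, and sucrose for PR. Tracers were 1 nM [³H]estradiol, [³H]mibolerone or [³H]Org 2058. Incubation was at 0–4 °C for 16 h (ER) or 2 h (AR, PR), with 4–6 competitor concentrations. Nonspecific binding used 2 µM of the unlabeled hormone. Separation was by dextran-coated charcoal. RBA is the ratio of IC50 values for hormone and compound ×100, mean of two triplicate experiments.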

[2] = biological target: Estrogen receptor (Bos taurus) (UniProt Q9XSB5+P49884); experiment: Relative binding affinity(RBA) for 50% displacement of [3H]-estradiol from Estrogen receptor compared to 17-beta-estradiol; type: protein assay; outline: as §1
MDA-MB-231 [3] = experiment: Cytostatic effect on hormone-independent MDA-MB 231 human breast cancer cell proliferation at 1x10E-5 M; type: functional
Outline: (§2)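 Cells were plated at about 2 × 10⁴ per well in six-well dishes. MCF-7 cells were grown in modified improved MEM with 5% NCS, switched to charcoal-treated NCS two weeks before the test, and exposed for 5 days with a re-dose on day 4. MDA-MB 231 cells were grown in McCoy 5a with 10% NCS and exposed for 2 days. Compounds were given 1 day after plating in 0.1% DMSO, with DMSO-matched controls. Read-out was cell number as % T/C, mean of three experiments with six dishes.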

MDA-MB-231 [4] = experiment: Effect on [3H]thymidine incorporation into MDA-MB 231 human breast cancer cells at 1x10E-5 M; type: functional
Outline: (§3)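 Cells were seeded at ~2 × 10⁴ per well, treated from the next day in 0.1% DMSO, with DMSO controls. MCF-7 cells were held in charcoal-stripped NCS for 2 weeks, treated for 5 days and re-dosed on day 4. MDA-MB 231 cells were grown in McCoy 5a/10% NCS and treated for 2 days. At the end, 1 µCi [³H]thymidine per well was added for 2 h. Result is % T/C, mean of three experiments × six dishes.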

MDA-MB-231 [5] = experiment: Effect on [3H]-thymidine incorporation into MDA-MB 231 human breast cancer cells at 1x10E-6M; type: functional; outline: as §3
MDA-MB-231 [6] = experiment: Cytostatic effect on hormone-independent MDA-MB 231 human breast cancer cell proliferation at5x10E-6M; type: functional; outline: as §2
MDA-MB-231 [7] = experiment: Effect on [3H]thymidine incorporation into MDA-MB 231 human breast cancer cells at 5x10E-6M; type: functional; outline: as §3
MCF7 [8] = experiment: Effect on hormone-dependent MCF-7 human breast cancer cell proliferation at 1x10E-5 M; type: functional; outline: as §2
MCF7 [9] = experiment: Effect on [3H]thymidine incorporation into MCF-7 human breast cancer cells at 1x10E-5 M; type: functional; outline: as §3
MCF7 [10] = experiment: Effect on [3H]thymidine incorporation into MCF-7 human breast cancer cells at 1x10E-6M; type: functional; outline: as §3
[11] = biological target: T2, Estrogen receptor (Mus musculus) (UniProt O08537+P19785); experiment: (§4) Estrogenic activity in uterotrophic assay in immature mice at 2 ug subcutaneous dose; type: functional
Outline: (§5)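 Immature female NMRI mice, 20 days old, in groups of 6-10, were dosed sc once daily for three consecutive days. Compounds were given in PEG/0.9% saline 1:1; vehicle controls were included. Animals were killed 24 h after the last dose. Uteri were fixed in Bouin solution and the effect was taken as uterine dry weight (mg)/body weight (g) ×100, given as mean ± SD.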

[12] = biological target: T2, Estrogen receptor (Mus musculus); experiment: (§6) Estrogenic activity in uterotrophic assay in immature mice at 50.0 ug subcutaneous dose; type: functional; outline: as §5
[13] = biological target: T2, Estrogen receptor (Mus musculus); experiment: (§7) Estrogenic activity in uterotrophic assay in immature mice at 10.0 ug subcutaneous dose; type: functional; outline: as §5
[14] = biological target: T2, Estrogen receptor (Mus musculus); experiment: as §4; type: functional; outline: as §5; remark: listed apart in the source
[15] = biological target: T2, Estrogen receptor (Mus musculus); experiment: (§8) Estrogenic activity in uterotrophic assay in immature mice at 250 ug subcutaneous dose; type: functional; outline: as §5
[16] = biological target: T2, Estrogen receptor (Mus musculus); experiment: as §6; type: functional; outline: as §5; remark: listed apart in the source
[17] = biological target: T2, Estrogen receptor (Mus musculus); experiment: as §8; type: functional; outline: as §5; remark: listed apart in the source
[18] = biological target: T2, Estrogen receptor (Mus musculus); experiment: as §7; type: functional; outline: as §5; remark: listed apart in the source
[19] = biological target: T2, Estrogen receptor (Mus musculus); experiment: Inhibition of 0.4 ug estrone-stimulated uterine growth in mice at 2 ug subcutaneous dose; type: functional
Outline: (§9)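 Immature 20-day-old female NMRI mice received sc injections on three consecutive days. Each injection held 0.4 µg estrone plus the compound in PEG/saline 1:1. […] Significance was tested by Mann-Whitney U test.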

Bos taurus = organism: Bos taurus; experiment: Relative binding affinity(RBA) as ratio of progesterone and compound required to displace [3H]-org 2058 binding to Progesterone receptor by 50%; outline: as §1
[20] = biological target: T3, Androgen receptor (Mus musculus) (UniProt P19091); experiment: Relative effect on seminal vesicle weight in adult and castrated mice at 1000 ug dose; type: functional, tissue-based
T3 sequence (whole entry): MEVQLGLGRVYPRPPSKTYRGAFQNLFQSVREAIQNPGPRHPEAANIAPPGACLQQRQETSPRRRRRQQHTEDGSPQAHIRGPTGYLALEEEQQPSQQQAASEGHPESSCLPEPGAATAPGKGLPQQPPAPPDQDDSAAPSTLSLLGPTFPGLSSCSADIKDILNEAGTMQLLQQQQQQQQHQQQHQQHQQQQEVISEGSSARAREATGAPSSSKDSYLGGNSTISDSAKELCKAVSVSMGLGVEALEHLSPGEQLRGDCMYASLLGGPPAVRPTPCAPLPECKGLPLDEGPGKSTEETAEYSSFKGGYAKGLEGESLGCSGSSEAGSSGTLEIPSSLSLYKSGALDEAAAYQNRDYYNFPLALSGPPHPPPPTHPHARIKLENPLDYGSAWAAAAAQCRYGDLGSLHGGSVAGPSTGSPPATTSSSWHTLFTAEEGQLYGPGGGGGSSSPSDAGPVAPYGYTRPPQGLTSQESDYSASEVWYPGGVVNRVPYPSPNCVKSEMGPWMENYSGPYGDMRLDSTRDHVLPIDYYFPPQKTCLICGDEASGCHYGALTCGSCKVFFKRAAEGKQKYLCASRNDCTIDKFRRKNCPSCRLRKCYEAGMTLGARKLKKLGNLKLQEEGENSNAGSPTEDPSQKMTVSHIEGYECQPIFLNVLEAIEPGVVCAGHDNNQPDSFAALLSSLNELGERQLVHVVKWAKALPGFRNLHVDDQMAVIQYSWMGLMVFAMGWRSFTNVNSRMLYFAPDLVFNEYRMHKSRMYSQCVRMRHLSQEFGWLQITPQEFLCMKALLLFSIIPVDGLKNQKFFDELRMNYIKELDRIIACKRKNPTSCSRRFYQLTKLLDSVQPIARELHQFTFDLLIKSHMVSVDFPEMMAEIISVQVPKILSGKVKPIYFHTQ
Outline: (§10)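 Adult male mice, 23–25 g, six per group, were used intact or castrated via the scrotal route under ether 5 days before the test. Castrates received 0.3 mg testosterone propionate daily. Compounds were injected daily in olive oil for nine days. Seminal vesicles were taken 24 h later, fixed in Bouin solution, dried overnight at 100 °C and weighed. Result is organ mg/body g ×100; % inhibition = [1 − treated/control] × 100.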

[21] = biological target: T3, Androgen receptor (Mus musculus); experiment: Relative effect on seminal vesicle weight in adult and castrated mice at 100 ug dose; type: functional, tissue-based; outline: as §10
[22] = biological target: T3, Androgen receptor (Mus musculus); experiment: Relative effect on seminal vesicle weight in adult and castrated mice at 10 ug dose; type: functional, tissue-based; outline: as §10
MDA-MB-231 [23] = experiment: Cytostatic effect on hormone-independent MDA-MB 231 human breast cancer cell proliferation at 1x10E-6M; type: functional; outline: as §2
[24] = biological target: T3, Androgen receptor (Mus musculus); experiment: Inhibition of seminal vesicle weight in intact mice at 100 ug
[25] = biological target: T3, Androgen receptor (Mus musculus); experiment: Inhibition of seminal vesicle weight in intact mice at 10.0 ug
[26] = biological target: T3, Androgen receptor (Mus musculus); experiment: as above; remark: listed apart in the source
MCF7 [27] = experiment: Effect on hormone-dependent MCF-7 human breast cancer cell proliferation at 1x10E-6M; type: functional; outline: as §2
[28] = biological target: T2, Estrogen receptor (Mus musculus); experiment: (§11) Estrogenic activity in uterotrophic assay in immature mice at 125 ug subcutaneous dose; type: functional; outline: as §5
[29] = biological target: T2, Estrogen receptor (Mus musculus); experiment: (§12) Estrogenic activity in uterotrophic assay in immature mice at 40.0 ug subcutaneous dose; type: functional; outline: as §5
[30] = biological target: T2, Estrogen receptor (Mus musculus); experiment: as §12; type: functional; outline: as §5; remark: listed apart in the source
[31] = biological target: T2, Estrogen receptor (Mus musculus); experiment: as §11; type: functional; outline: as §5; remark: listed apart in the source
[32] = biological target: T2, Estrogen receptor (Mus musculus); experiment: Inhibition of 0.4 ug estrone-stimulated uterine growth in mice at 40.0 ug subcutaneous dose; type: functional; outline: as §9
[33] = biological target: T2, Estrogen receptor (Mus musculus); experiment: Inhibition of 0.4 ug estrone-stimulated uterine growth in mice at 125 ug subcutaneous dose; type: functional; outline: as §9

T2 sequence (O08537 whole entry, looked up): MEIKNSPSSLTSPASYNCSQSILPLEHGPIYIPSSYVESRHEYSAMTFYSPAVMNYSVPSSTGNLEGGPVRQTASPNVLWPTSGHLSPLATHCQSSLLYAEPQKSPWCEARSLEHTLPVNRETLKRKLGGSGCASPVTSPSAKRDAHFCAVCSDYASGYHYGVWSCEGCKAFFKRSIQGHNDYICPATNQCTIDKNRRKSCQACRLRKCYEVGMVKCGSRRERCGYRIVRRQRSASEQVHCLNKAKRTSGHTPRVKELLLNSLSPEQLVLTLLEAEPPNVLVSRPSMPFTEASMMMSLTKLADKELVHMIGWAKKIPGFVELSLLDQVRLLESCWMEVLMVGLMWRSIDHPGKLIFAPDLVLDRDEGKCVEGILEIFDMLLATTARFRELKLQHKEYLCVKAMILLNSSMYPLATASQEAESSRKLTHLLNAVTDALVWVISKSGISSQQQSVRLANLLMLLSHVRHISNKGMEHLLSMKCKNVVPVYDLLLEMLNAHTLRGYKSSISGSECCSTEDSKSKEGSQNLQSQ
T2 sequence (P19785 whole entry, looked up): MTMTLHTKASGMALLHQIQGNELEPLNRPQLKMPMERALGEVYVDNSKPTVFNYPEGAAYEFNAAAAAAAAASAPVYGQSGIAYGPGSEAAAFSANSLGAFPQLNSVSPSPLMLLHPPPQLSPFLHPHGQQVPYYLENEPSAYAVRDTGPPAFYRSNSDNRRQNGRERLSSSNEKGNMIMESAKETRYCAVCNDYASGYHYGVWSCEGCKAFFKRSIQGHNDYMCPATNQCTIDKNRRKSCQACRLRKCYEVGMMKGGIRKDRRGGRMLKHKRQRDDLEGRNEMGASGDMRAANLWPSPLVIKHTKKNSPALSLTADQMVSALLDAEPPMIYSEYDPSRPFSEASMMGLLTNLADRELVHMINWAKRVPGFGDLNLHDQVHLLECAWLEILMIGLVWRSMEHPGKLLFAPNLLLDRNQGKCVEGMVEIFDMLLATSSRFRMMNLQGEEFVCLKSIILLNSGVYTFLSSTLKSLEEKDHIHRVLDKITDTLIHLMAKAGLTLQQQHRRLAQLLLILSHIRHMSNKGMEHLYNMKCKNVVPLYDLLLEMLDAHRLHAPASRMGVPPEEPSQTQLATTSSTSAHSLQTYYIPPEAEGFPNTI

Row | SMILES | RBA [1] | RBA [2] | T/C (MDA-MB-231 [3]) | T/C (MDA-MB-231 [4]) | T/C (MCF7 [8]) | T/C (MCF7 [9]) | T/C (MCF7 [10]) | Effect [11] | Effect [14] | inhibition [19] | RBA (Bos taurus) | T/C (MDA-MB-231 [23]) | other results
1 | CC(=O)Oc1ccc2c(c1)CC(C)n1c-2cc2cc(OC(C)=O)ccc21 (stereo unspecified) | 0.2 | 12 | 5% | 5% | 7% | 2% | 36% | 21.2 | 52.6 | -8% | 0.01 | 78% | T/C (MDA-MB-231 [5]): 65%; T/C (MDA-MB-231 [6]): 10%; T/C (MDA-MB-231 [7]): 10%; Effect [12]: 53.3; Effect [13]: 56; Effect [15]: 61.1; Effect [16]: 61.2; Effect [17]: 72.2; Effect [18]: 26.3; Relative seminal vesicle weight [20]: 45.2; Relative seminal vesicle weight [21]: 145; Relative seminal vesicle weight [22]: 195; inhibition [24]: 27%; inhibition [25]: 1%; inhibition [26]: 1%
2 | CCC1Cc2cc(OC(C)=O)ccc2-c2c(C=O)c3cc(OC(C)=O)ccc3n21 (stereo unspecified) | 0.03 | 4.6 | 14% | 7% | 13% | 3% | 41% | 14.5 | 48.2 | 19.6% | < 0.01 | 75% | T/C (MCF7 [27]): 55%; Effect [28]: 54.7; Effect [29]: 38.2; Effect [30]: 54.7; Effect [31]: 56; inhibition [32]: 2.6%; inhibition [33]: 2.7%
